Assay results: ChEMBL document CHEMBL1124846, “Synthesis, antiproliferative, and antiviral activity of certain 4-substituted and 4,5-disubstituted 7-[(1,3-dihydroxy-2-propoxy)methyl]pyrrolo[2,3-d]pyrimidines” (J Med Chem, 1990)
pIC50: −log10 of the molar value.

Experiments:
Mus musculus [1] = test: Compound was evaluated for mean day of death at 16.7 mg/kg; drug toxicity control; type: functional
How it was run: (§1)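 Drug toxicity control: uninfected three-week-old female Swiss Webster mice, groups of 15, dosed ip twice daily for 5 days. Held 21 days with daily mortality checks. Final mortality and mean day of death for animals that died were calculated.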

Mus musculus [2] = test: Compound was evaluated for mean day of death at 16.7 mg/kg at 48 h; type: functional
How it was run: (§2)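 Three-week-old female Swiss Webster mice inoculated ip with 2×10^5 PFU MCMV Smith strain. Groups of 15 dosed ip twice daily for 5 days, starting 6, 24 or 48 h post-inoculation. Held 21 days with daily mortality checks. Final mortality and mean day of death (dying animals) computed. Mortality versus placebo by Fisher Exact Test, MDD by Mann–Whitney U-rank test.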

Mus musculus [3] = test: Compound was evaluated for mean day of death at 16.7 mg/kg at 24 h; type: functional; how it was run: as §2
Mus musculus [4] = test: Compound was evaluated for mean day of death at 5.6 mg/kg at 24 h; type: functional; how it was run: as §2
Mus musculus [5] = test: Compound was evaluated for 15 mice treated ip twice daily for 5 days at a dose of 1.9 mg/kg at 6 hr followed (MCMV) virus inoculation; type: functional; settings: route intraperitoneal; how it was run: as §2
Human betaherpesvirus 5 = test: Inhibition of human cytomegalovirus (HCMV) in plaque reduction assay; type: functional, organism-based
How it was run: (§3)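 HCMV Towne strain (plaque-purified P0) plaque reduction in HFF monolayers in MEM(E) with 10% FBS. Inoculum held about 50 PFU, with compound dissolved in the overlay medium. IC50 came from linear regression of percent inhibition against log concentration, with ganciclovir or acyclovir positive controls in every set; two to five experiments.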

[6] = Compound was evaluated for percent mortality of mice inoculated with murine cytomegalovirus at a concentration of 16.7 mg/kg; drug toxicity control; type: organism-based; set-up: dose 16.7 mg/kg; settings: mouse, in vivo; how it was run: as §1
[7] = Cytotoxicity of HCMV in human foreskin fibroblasts cells; type: functional, cell-based; settings: Fibroblast
How it was run: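 Visual cytotoxicity was scored in uninfected cells of the same host monolayers used for the plaque assays, on a 0 to 4+ scale at 35- and 60-fold magnification, at the time plaques were counted.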

Homo sapiens [8] = species: Homo sapiens; test: Inhibition of human cytomegalo virus (HCMV) in human foreskin fibroblasts cell lines was determined by plaque assay; type: functional, organism-based; settings: Fibroblast; how it was run: as §3
Mus musculus [9] = test: Compound was evaluated for percent mortality of mice inoculated with murine cytomegalovirus at a concentration of 5.6 mg/kg; drug toxicity control; type: functional
How it was run: (§4)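 Three-week-old female Swiss Webster mice infected ip with 2×10^5 PFU MCMV Smith strain; groups of 15 given drug ip twice daily for 5 days, starting 6, 24 or 48 h after inoculation. Toxicity controls received drug without virus. Mortality followed daily for 21 days; final mortality compared with placebo by Fisher Exact Test.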

[10] = Cytotoxicity of AD169 strain of HCMV in human foreskin fibroblasts cells; type: functional, cell-based; settings: Fibroblast
[11] = Inhibition of herpes simplex virus type 1(HSV-1) in monkey kidney cell was determined by plaque assay; type: functional, cell-based; settings: Cercopithecidae
How it was run: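 HSV-1 S-148 strain plaque reduction in BSC-1 monkey kidney monolayers, with about 100 PFU inoculum and compound dissolved in the overlay medium. IC50 came from linear regression of percent inhibition against log concentration, with a positive control in each set.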

Mus musculus [12] = test: Compound was evaluated for 15 mice treated ip twice daily for 5 days at a dose of 1.9 mg/kg at 24 hr followed (MCMV) virus inoculation; type: functional; settings: route intraperitoneal; how it was run: as §2
L1210 [13] = test: In vitro inhibition of L1210 cell growth.; type: functional, Mus musculus; set-up: concentration or dose not given beside the values
How it was run: (§5)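 Murine L1210 leukemia cells in static suspension culture in Fischer's medium with compound for 4 days. Growth rate is the ratio of control to treated population doubling time; where the rate changed, the final rate was used. IC50 is the concentration giving 50% of control growth rate; single-concentration value at 100 μM.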

Mus musculus [14] = species: Mus musculus; test: Inhibition of herpes simplex virus […](HSV-2) in mouse embryo fibroblasts cell lines was determined by plaque assay; type: functional, organism-based; settings: Fibroblast
How it was run: (§6)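 Plaque reduction used MCMV Smith in primary mouse embryo fibroblasts, HCMV AD169 in low-passage HFF, and HSV-1 E-377 and HSV-2 MS in MEF, rabbit kidney or HFF. IC50 was determined against untreated controls; two or more experiments.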

Mus musculus [15] = test: Compound was evaluated for percent mortality of mice inoculated with murine cytomegalovirus at a concentration of 16.7 mg/kg at 24 h; type: organism-based; set-up: dose 16.7 mg/kg; settings: in vivo; how it was run: as §2
Mus musculus [16] = test: Compound was evaluated for mean day of death at 1.9 mg/kg at 48 h; type: functional; how it was run: as §2
Mus musculus [17] = test: Compound was evaluated for mean day of death at 1.9 mg/kg at 24 h; type: functional; how it was run: as §2
L1210 [18] = test: In vitro inhibition of L1210 cell growth to half of the control rate; type: functional, cell-based; settings: Mus musculus; how it was run: as §5
Mus musculus [19] = test: Compound was evaluated for 15 mice treated ip twice daily for 5 days at a dose of 5.6 mg/kg at 48 hr followed (MCMV) virus inoculation; type: functional; settings: route intraperitoneal; how it was run: as §2
Mus musculus [20] = test: Compound was evaluated for 15 mice treated ip twice daily for 5 days at a dose of 50 mg/kg at 48 hr followed (MCMV) virus inoculation; type: functional; settings: route intraperitoneal; how it was run: as §2
Homo sapiens [21] = species: Homo sapiens; test: Inhibition of AD169 strain human cytomegalo virus (HCMV) in human foreskin fibroblasts cell lines was determined by plaque assay; type: functional, organism-based; settings: Fibroblast; how it was run: as §6
Mus musculus [22] = test: Compound was evaluated for percent mortality of mice inoculated with murine cytomegalovirus at a concentration of 5.6 mg/kg at 48 h; type: ADME, organism-based; set-up: dose 5.6 mg/kg; settings: in vivo; how it was run: as §4
Mus musculus [23] = test: Compound was evaluated for percent mortality of mice inoculated with murine cytomegalovirus at a concentration of 5.6 mg/kg at 24 h; type: ADME, organism-based; set-up: dose 5.6 mg/kg; settings: in vivo; how it was run: as §4
Mus musculus [24] = test: Compound was evaluated for percent mortality of mice inoculated with murine cytomegalovirus at a concentration of 5.6 mg/kg at 6 h; type: ADME, organism-based; set-up: dose 5.6 mg/kg; settings: in vivo; how it was run: as §4
Mus musculus [25] = species: Mus musculus; test: Inhibition of murine cytomegalo virus in mouse embryo fibroblasts cell lines was determined by plaque assay; type: functional, organism-based; settings: Fibroblast; how it was run: as §6
Mus musculus [26] = test: Compound was evaluated for mean day of death at 50 mg/kg at 6 h; type: functional; how it was run: as §2
Mus musculus [27] = test: Compound was evaluated for 15 mice treated ip twice daily for 5 days at a dose of 16.7 mg/kg at 24 hr followed (MCMV) virus inoculation; type: functional; settings: route intraperitoneal; how it was run: as §2
[28] = Compound was evaluated for cytotoxic activity against BSC cells; type: functional, cell-based; settings: Cercopithecidae
How it was run: (§7)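 Visual cytotoxicity in uninfected areas of plaque-reduction cultures. HFF cells grown in MEM(E) + 10% FBS for HCMV (Towne) assays; BSC-1 cells for HSV-1 (S-148) assays. Drug in overlay medium. Cytopathology scored 0 to 4+ at 35- and 60-fold magnification on the staining day.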

Mus musculus [29] = test: Compound was evaluated for percent mortality of mice inoculated with murine cytomegalovirus at a concentration of 16.7 mg/kg at 6 h; type: organism-based; set-up: dose 16.7 mg/kg; settings: in vivo; how it was run: as §2
Mus musculus [30] = test: Compound was evaluated for percent mortality of mice inoculated with murine cytomegalovirus at a concentration of 50 mg/kg at 48 h; type: ADME, organism-based; set-up: dose 50 mg/kg; settings: in vivo; how it was run: as §4
Mus musculus [31] = test: Compound was evaluated for 15 mice treated ip twice daily for 5 days at a dose of 50 mg/kg followed (MCMV) virus inoculation; type: functional; settings: route intraperitoneal
[32] = Compound was evaluated for cytotoxic activity against HFF cells; type: functional, cell-based; settings: Homo sapiens; how it was run: as §7
[33] = Inhibition of herpes simplex virus type 1(HSV-1) in human foreskin fibroblasts cell lines was determined by plaque assay; type: functional, cell-based; settings: Fibroblast; how it was run: as §6
Mus musculus [34] = test: Compound was evaluated for 15 mice treated ip twice daily for 5 days at a dose of 1.9 mg/kg followed (MCMV) virus inoculation; type: functional; settings: route intraperitoneal
[35] = Compound was evaluated for percent mortality of mice inoculated with murine cytomegalovirus at a concentration of 1.9 mg/kg; drug toxicity control; type: organism-based; set-up: dose 1.9 mg/kg; settings: mouse, in vivo; how it was run: as §1

Nc1ncnc2c1c(Br)cn2COC(CO)CO showed an MDD (Mus musculus [1]) of 5, an MDD (Mus musculus [2]) of 8.4 and an MDD (Mus musculus [3]) of 7.1. The MDD (Mus musculus [4]) was 6.3, the Activity (Mus musculus [5]) was 5 and the pIC50 (Human betaherpesvirus 5) was 5.72. The pIC50 (Human betaherpesvirus 5; Human betaherpesvirus 5) was 5.80, the Mortality [6] was 7% and the pIC50 [7] was < 4.00. The pIC50 (Homo sapiens [8]) was 5.80, the mortality at 5.6 mg/kg (Mus musculus [9]) was 0% and the pIC50 [10] was < 3.80. The pIC50 [11] was 5.70, the Activity (Mus musculus [12]) was 9 and the Activity (L1210 [13]) was 0%. For the same compound, the pIC50 (Mus musculus [14]) was 5.72, the Mortality (Mus musculus [15]) was 80% and the MDD (Mus musculus [16]) was 4.8. It also gave an MDD (Mus musculus [17]) of 4.8, a pIC50 (L1210 [18]) of 6.15 and an Activity (Mus musculus [19]) of 6. For the same compound, the Activity (Mus musculus [20]) was 13, the pIC50 (Homo sapiens [21]) was 6.22 and the Mortality (Mus musculus [22]) was 40%. It also gave a Mortality (Mus musculus [23]) of 20%, a Mortality (Mus musculus [24]) of 7% and a pIC50 (Mus musculus [25]) of 7.52. For the same compound, the MDD (Mus musculus [26]) was 10.8, the Activity (Mus musculus [27]) was 12 and the pIC50 [28] was < 4.00. The Mortality (Mus musculus [29]) was 60%, the Mortality (Mus musculus [30]) was 87% and the Activity (Mus musculus [31]) was 0. For the same compound, the pIC50 [32] was < 4.00, the pIC50 [33] was 6.70 and the Activity (Mus musculus [34]) was 0. For the same compound, the Mortality [35] was 0%.
